According to ChEMBL document CHEMBL1145896, “5-Substituted-2,4-diamino-6-[2-(phosphonomethoxy)ethoxy]pyrimidines-acyclic nucleoside phosphonate analogues with antiviral activity” (J Med Chem, 2003):

How the values were obtained:
Human alphaherpesvirus 3 [1] = assay: Antiviral activity against 07/1 strain of VZV in HEL ([…]) cells.; format: functional, organism-based
Summary of the method: (§1)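 Inhibition of virus-induced cytopathicity. HSV-1 and HSV-2 were tested in E6SM cells; VZV and CMV in HEL cells. Confluent monolayers were inoculated with 100 CCID50 of virus. After 1–2 h adsorption, residual virus was removed and compound was added at serial concentrations (400, 200, 100, ... μg/mL). Cytopathicity was scored once untreated infected controls reached complete CPE.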

[2] = Antiviral activity against vaccinia virus in HEL ([…]) cells.; format: functional, cell-based
CCRF-CEM = assay: Cytotoxicity against CEM (human lymphoblastic leukemia) cells in vitro.; format: functional
Human alphaherpesvirus 3 [3] = assay: Antiviral activity against OKA strain of VZV in HEL ([…]) cells.; format: functional, organism-based; set-up: unit not given here; summary of the method: as §1
[4] = Antiviral activity against G strain of HSV-2 in E6SM cells.; format: functional, cell-based, herpes simplex virus; summary of the method: as §1
[5] = test system: Human immunodeficiency virus 1; assay: Antiviral activity against HIV-1 (IIIB) in CEM (human leukemia) cells.; format: functional, organism-based; settings: ccrf-cem
Summary of the method: (§2)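 Human CEM cells (~3 × 10^5 cells/mL) were infected with 100 CCID50 per mL of HIV-1 (IIIB) or HIV-2 (ROD) and seeded into wells containing compound dilutions. After 4 days at 37 °C, syncytium (giant cell) formation was examined microscopically.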

[6] = Antiviral activity against KOS strain of HSV-1 in E6SM cells.; format: functional, cell-based, herpes simplex virus; summary of the method: as §1
Cytomegalovirus [7] = assay: Antiviral activity against AD169 strain of cytomegalovirus (CMV) in HEL ([…]) cells.; format: functional, organism-based; summary of the method: as §1
[8] = test system: Moloney murine sarcoma virus; assay: Antiviral activity against murine sarcoma virus; format: functional, organism-based
Summary of the method: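 Murine C3H/3T3 embryo fibroblasts were seeded at 5 × 10^5 cells/mL. After 24 h, cells were infected with 80 focus-forming units of MSV (from mouse tumours) for 90–120 min at 37 °C. Medium was then replaced by fresh medium containing varied compound concentrations, and MSV-induced transformation was the read-out.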

Cytomegalovirus [9] = assay: Antiviral activity against Davis strain of cytomegalovirus (CMV) in HEL ([…]) cells.; format: functional, organism-based; summary of the method: as §1
[10] = test system: Human immunodeficiency virus 2; assay: Antiviral activity against HIV-2 (ROD) in CEM (human leukemia) cells.; format: functional, organism-based; settings: ccrf-cem; summary of the method: as §2
[11] = Antiviral activity against KOS strain of HSV-1; ND=No data; format: functional, herpes simplex virus
Summary of the method: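 Confluent E6SM cell cultures in 96-well plates were inoculated with 100 CCID50 virus. After 1–2 h adsorption, inoculum was removed and test compound was added at 400, 200, 100, ... µg/mL.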

SMILES	EC50 (Human alphaherpesvirus 3 [1]) [uM ml-1]	EC50 [2] [uM ml-1]	CC50 (CCRF-CEM) [µM]	EC50 (Human alphaherpesvirus 3 [3])	EC50 [4] [uM ml-1]	EC50 [5] [uM ml-1]	EC50 [6] [uM ml-1]	EC50 (Cytomegalovirus [7]) [uM ml-1]	EC50 [8] [uM ml-1]	EC50 (Cytomegalovirus [9]) [uM ml-1]	EC50 [10] [uM ml-1]	EC50 [11] [uM ml-1]
Nc1nc(N)c(CC(=O)O)c(OCCOCP(=O)(O)O)n1	> 0.15	> 1.2	> 300	> 0.15	> 1.2	> 0.3	> 1.2	> 0.15	0.046	> 0.15	> 0.3	–
Nc1cc(OCCOCP(=O)(O)O)nc(N)n1	0.0095	0.18	42	0.0045	0.033	0.003	0.025	> 0.19	0.00015	> 0.19	0.0016	–
Cc1c(N)nc(N)nc1OCCOCP(=O)(O)O	0.042	> 1.2	15	0.018	> 1.2	0.00043	> 1.2	> 0.15	0.00022	> 0.15	0.00031	–
Nc1cc(OC[C@H](CO)OCP(=O)(O)O)nc(N)n1	0.00024	0.0065	23	0.00017	0.017	> 0.014	0.0048	0.13	> 0.0027	0.12	0.014	–
CCOC(=O)Cc1c(N)nc(N)nc1OCCOCP(=O)(O)O	> 0.15	> 1.2	> 300	> 0.15	> 1.2	> 0.3	> 1.2	> 0.15	0.035	> 0.15	0.078	–
Nc1nc(N)c(C2CC2)c(OCCOCP(=O)(O)O)n1	–	–	> 300	–	–	> 0.3	–	–	> 1.12	–	> 0.3	> 1.2
Nc1nc(N)n(CCOCP(=O)(O)O)c(=O)c1C1CC1	> 0.15	> 1.2	> 300	–	> 1.2	> 0.3	> 1.2	> 0.15	> 1.12	–	> 0.3	–
N#CCc1c(N)nc(N)n(CCOCP(=O)(O)O)c1=O	0.084	> 1.2	> 300	> 0.15	> 1.2	> 0.3	> 1.2	> 0.15	0.3	> 0.15	> 0.3	–
Cc1c(N)nc(N)n(CCOCP(=O)(O)O)c1=O	> 0.15	> 1.2	> 300	–	> 1.2	> 0.3	> 1.2	> 0.15	> 1.12	–	> 0.3	–
Nc1ncnc2c1ncn2CCOCP(=O)(O)O [ADEFOVIR]	–	> 0.17	56	–	0.024	0.0033	0.024	0.1	0.0022	0.27	0.0066	–
C[C@H](Cn1cnc2c(N)ncnc21)OCP(=O)(O)O [TENOFOVIR ANHYDROUS]	0.17	> 0.17	410	–	> 0.17	0.0012	> 0.17	> 0.17	0.0046	> 0.17	0.0014	–
